Legend:
[1] = biological target: G-protein coupled receptor 35 (Mus musculus, UniProt Q9ES90); assay: Agonist activity at mouse GPR35 expressed in CHO cells assessed as induction of beta-arrestin recruitment after 90 mins by beta-galactosidase reporter gene assay; assay type: cell-based
Method in brief: (§1)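 Mouse GPR35 introduced by transfection into a CHO β-arrestin-EA line; 20000 cells/well plated the day prior. After 90 min of compound exposure (final DMSO ≤1%), detection reagent was added and luminescence read after 60 min.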

[2] = biological target: T1, G-protein coupled receptor 55 (Homo sapiens, UniProt Q9Y2T6); assay: Agonist activity at human GPR55 expressed in CHO cells assessed as induction of beta-arrestin recruitment at 10 uM after 90 mins by beta-galactosidase reporter gene assay relative to lysophosphotidylinositol; assay type: functional, cell-based
T1 sequence (Q9Y2T6 whole entry): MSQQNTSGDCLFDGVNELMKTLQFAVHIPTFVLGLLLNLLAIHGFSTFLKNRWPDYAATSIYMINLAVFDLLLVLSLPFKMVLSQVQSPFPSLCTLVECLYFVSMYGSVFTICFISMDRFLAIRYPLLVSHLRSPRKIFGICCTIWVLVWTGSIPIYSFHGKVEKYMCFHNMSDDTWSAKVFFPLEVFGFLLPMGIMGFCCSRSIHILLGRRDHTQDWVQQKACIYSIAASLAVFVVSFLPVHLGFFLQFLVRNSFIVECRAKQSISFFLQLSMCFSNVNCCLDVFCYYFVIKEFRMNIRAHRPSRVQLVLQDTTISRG
Method in brief: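 Human GPR55 PathHunter CHO cells, 20000 cells/well seeded the day before, received test compound at 10 µM (final DMSO ≤1%) for 90 min. Detection reagent was then added and luminescence read after 60 min. Signal was normalized to that of 1 µM LPI.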

[3] = biological target: T2, G-protein coupled receptor 35 (Homo sapiens, UniProt Q9HC97); assay: Agonist activity at human GPR35 expressed in CHO cells assessed as induction of beta-arrestin recruitment after 90 mins by beta-galactosidase reporter gene assay; assay type: cell-based
T2 sequence (Q9HC97 whole entry, the tested form may be a part): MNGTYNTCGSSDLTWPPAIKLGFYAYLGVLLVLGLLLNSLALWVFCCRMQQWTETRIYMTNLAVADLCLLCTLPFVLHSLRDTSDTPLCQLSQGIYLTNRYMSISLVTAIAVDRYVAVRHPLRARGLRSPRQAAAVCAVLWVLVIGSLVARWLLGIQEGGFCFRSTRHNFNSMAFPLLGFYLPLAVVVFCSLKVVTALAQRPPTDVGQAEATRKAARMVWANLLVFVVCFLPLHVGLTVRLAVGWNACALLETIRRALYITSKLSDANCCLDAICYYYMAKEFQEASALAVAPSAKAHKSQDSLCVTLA
Method in brief: (§2)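 PathHunter enzyme-fragment complementation in CHO cells stably expressing β-arrestin-EA and tagged human GPR35, seeded at 20000 cells/well the day before. DMSO dilutions were further diluted 1:10 (final DMSO ≤1%). Cells were incubated 90 min, then detection reagent was added and luminescence read after 60 min.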

[4] = biological target: G protein-coupled receptor GPR35 (Rattus norvegicus, UniProt Q33BM1); assay: Agonist activity at rat GPR35 expressed in CHO cells assessed as induction of beta-arrestin recruitment after 90 mins by beta-galactosidase reporter gene assay; assay type: cell-based
G protein-coupled receptor GPR35, sequence (Q33BM1 whole entry): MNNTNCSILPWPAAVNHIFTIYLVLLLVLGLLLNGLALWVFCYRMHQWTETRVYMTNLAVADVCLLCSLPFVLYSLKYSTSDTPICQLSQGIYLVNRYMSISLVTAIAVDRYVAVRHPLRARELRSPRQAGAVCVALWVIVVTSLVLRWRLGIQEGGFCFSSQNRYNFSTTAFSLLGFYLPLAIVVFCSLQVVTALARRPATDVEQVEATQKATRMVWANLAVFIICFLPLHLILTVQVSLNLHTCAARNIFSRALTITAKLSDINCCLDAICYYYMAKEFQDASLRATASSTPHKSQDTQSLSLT
Method in brief: (§3)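 Rat GPR35 expressed by transfecting a parental CHO β-arrestin-EA line; cells seeded at 20000/well the day before. Compounds (final DMSO ≤1%) were incubated 90 min, followed by detection reagent and a luminescence read after 60 min.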

[5] = biological target: T2, G-protein coupled receptor 35; assay: Agonist activity at human GPR35b expressed in CHO cells assessed as induction of beta-arrestin recruitment after 90 mins by beta-galactosidase reporter gene assay; assay type: cell-based
Method in brief: (§4)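 CHO β-arrestin-EA parental line transfected with human GPR35b, seeded at 20000 cells/well the day before. Compounds in DMSO were diluted 1:10 in medium or PBS (final DMSO ≤1%). After 90 min of incubation, detection reagent was added and luminescence measured 60 min later. Screening was at 10 µM.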

[6] = biological target: T2, G-protein coupled receptor 35; assay: Agonist activity at human GPR35b expressed in CHO cells assessed as induction of beta-arrestin recruitment at 10 uM after 90 mins by beta-galactosidase reporter gene assay relative to zaprinast; assay type: cell-based; method in brief: as §4
[7] = biological target: T1, G-protein coupled receptor 55; assay: Antagonist activity at human GPR55 expressed in CHO cells assessed as inhibition of lysophosphotidylinositol-induced beta-arrestin recruitment at 10 uM preincubated for 30 mins followed by lysophosphotidylinositol induction by beta-galactosidase reporter gene assay relative to control; assay type: functional, cell-based
Method in brief: (§5)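 Human GPR55 PathHunter CHO cells were preincubated 30 min with compound, then stimulated with LPI (final 1 µM). After 90 min, detection reagent was added and luminescence read 60 min later. Screening was at 10 µM; full concentration-inhibition curves were run for selected compounds to give IC50.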

[8] = biological target: G protein-coupled receptor GPR35 (Rattus norvegicus) (UniProt Q33BM1); assay: Agonist activity at rat GPR35 expressed in CHO cells assessed as induction of beta-arrestin recruitment at 10 uM after 90 mins by beta-galactosidase reporter gene assay relative to zaprinast; assay type: cell-based; method in brief: as §3
G protein-coupled receptor GPR35 (Rattus norvegicus), sequence (Q33BM1 as listed by the source): as the sequence (Q33BM1 whole entry) above

[9] = biological target: G-protein coupled receptor 35 (Mus musculus) (UniProt Q9ES90); assay: Agonist activity at mouse GPR35 expressed in CHO cells assessed as induction of beta-arrestin recruitment at 10 uM after 90 mins by beta-galactosidase reporter gene assay relative to zaprinast; assay type: cell-based; method in brief: as §1
G-protein coupled receptor 35 (Mus musculus), sequence (Q9ES90 whole entry): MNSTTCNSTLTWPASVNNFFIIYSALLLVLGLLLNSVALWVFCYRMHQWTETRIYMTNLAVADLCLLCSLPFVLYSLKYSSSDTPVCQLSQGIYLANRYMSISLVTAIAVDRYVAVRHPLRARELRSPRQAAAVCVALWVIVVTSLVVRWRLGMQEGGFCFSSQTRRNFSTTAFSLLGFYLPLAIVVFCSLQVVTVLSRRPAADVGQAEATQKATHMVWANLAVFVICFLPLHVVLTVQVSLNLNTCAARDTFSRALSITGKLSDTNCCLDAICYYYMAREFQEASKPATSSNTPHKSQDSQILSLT

[10] = biological target: T2, G-protein coupled receptor 35; assay: Agonist activity at human GPR35 expressed in CHO cells assessed as induction of beta-arrestin recruitment at 10 uM after 90 mins by beta-galactosidase reporter gene assay relative to zaprinast; assay type: cell-based; method in brief: as §2
[11] = biological target: G-protein coupled receptor 35 (Mus musculus) (UniProt Q9ES90); assay: Agonist activity at mouse GPR35 expressed in CHO cells assessed as induction of beta-arrestin recruitment at 10 uM after 90 mins by beta-galactosidase reporter gene assay; assay type: cell-based; method in brief: as §1
[12] = biological target: G protein-coupled receptor GPR35 (Rattus norvegicus) (UniProt Q33BM1); assay: Agonist activity at rat GPR35 expressed in CHO cells assessed as induction of beta-arrestin recruitment at 10 uM after 90 mins by beta-galactosidase reporter gene assay; assay type: cell-based; method in brief: as §3
[13] = biological target: T2, G-protein coupled receptor 35; assay: Agonist activity at human GPR35 expressed in CHO cells assessed as induction of beta-arrestin recruitment at 10 uM after 90 mins by beta-galactosidase reporter gene assay; assay type: cell-based; method in brief: as §2
[14] = species: Homo sapiens; assay: Selectivity ratio of IC50 for human GPR55 to EC50 for human GPR35
[15] = biological target: T1, G-protein coupled receptor 55; assay: Antagonist activity at human GPR55 expressed in CHO cells assessed as inhibition of lysophosphotidylinositol-induced beta-arrestin recruitment preincubated for 30 mins followed by lysophosphotidylinositol induction by beta-galactosidase reporter gene assay; assay type: functional, cell-based; method in brief: as §5

G-protein coupled receptor 35 (Mus musculus, UniProt Q9ES90), sequence (Q9ES90 whole entry): as above

SMILES	EC50 [1]	Activity [2]	EC50 [3]	EC50 [4]	EC50 [5]	Emax [6]	inhibition [7]	Emax [8]	Emax [9]	Emax [10]	Activity [11]	Activity [12]	Activity [13]	Ratio IC50/EC50 [14]	IC50 [15]
COc1ccc(C(=O)Nc2cc(Br)cc3c(=O)cc(C(=O)O)oc23)cc1OC	6.4 µM	-12%	425 nM	1300 nM	628 nM	101%	45%	106%	73%	102%	–	–	–	–	–
O=C(O)c1cc(=O)c2cc(Br)cc(NC(=O)c3ccc(Cl)cc3Cl)c2o1	–	10%	16.4 nM	–	34.6 nM	116%	43%	–	–	110%	12%	32%	–	–	–
O=C(Nc1cccc2c(=O)cc(C(=O)O)oc12)c1ccc2ccccc2n1	3.59 µM	-6%	1340 nM	–	–	–	31%	–	65%	81%	–	41%	–	–	–
COc1ccc(C(=O)Nc2cccc3c(=O)cc(C(=O)O)oc23)cc1	5.03 µM	0%	346 nM	2160 nM	472 nM	115%	-3%	85%	66%	104%	–	–	–	–	–
O=C(Nc1cccc2c(=O)cc(C(=O)O)oc12)c1ccc(OCC2CC2)cc1	–	-5%	–	–	–	–	24%	–	–	–	13%	48%	10%	–	–
COc1ccccc1C(=O)Nc1cc(Br)cc2c(=O)cc(C(=O)O)oc12	4.95 µM	9%	1660 nM	1100 nM	–	–	44%	73%	71%	91%	–	–	–	–	–
O=C1N/C(=N/c2ccccc2F)S/C1=C\c1ccc(C(=O)O)cc1	17 µM	–	–	8000 nM	–	–	–	–	–	–	–	–	–	–	–
CCCOc1ccccc1-c1nc2nn[nH]c2c(=O)[nH]1 [ZAPRINAST]	1.6 µM	–	–	61.1 nM	–	–	–	–	–	–	–	–	–	–	–
O=C(O)c1cc(=O)c2cc(F)cc(NC(=O)c3ccc(Cl)cc3Cl)c2o1	–	-8%	17 nM	–	20.5 nM	110%	18%	–	–	113%	24%	46%	–	–	–
O=C(Nc1cccc2c(=O)cc(C(=O)O)oc12)c1ccc(Br)cc1	–	8%	804 nM	–	678 nM	113%	9%	–	–	122%	28%	49%	–	–	–
COc1ccc(C(=O)Nc2cc(F)cc3c(=O)cc(C(=O)O)oc23)cc1	–	7%	112 nM	1760 nM	143 nM	113%	34%	78%	–	123%	30%	–	–	–	–
CCCOc1ccc(C(=O)Nc2cccc3c(=O)cc(C(=O)O)oc23)cc1	–	10%	–	3610 nM	–	–	21%	80%	–	–	13%	–	4%	–	–
COc1ccc(C(=O)Nc2cc(Br)cc3c(=O)cc(C(=O)O)oc23)c(Cl)c1	–	10%	11.1 nM	4170 nM	14.7 nM	129%	–	81%	–	120%	35%	–	–	> 1700	21.7 µM
Cc1cccc(C(=O)Nc2cc(Br)cc3c(=O)cc(C(=O)O)oc23)c1	–	-8%	842 nM	2080 nM	699 nM	111%	46%	79%	–	138%	27%	–	–	–	–
O=C(Nc1cc(Br)cc2c(=O)cc(C(=O)O)oc12)c1ccc(Cl)cc1	–	12%	25.1 nM	–	40.5 nM	130%	40%	–	–	115%	27%	47%	–	–	–
O=C(Nc1cccc2c(=O)cc(C(=O)O)oc12)c1ccc2ccccc2c1	2.99 µM	6%	4670 nM	–	–	–	–	–	79%	125%	–	46%	–	–	29.1 µM
Nc1cccc2c(=O)cc(C(=O)O)oc12	–	-11%	–	–	–	–	19%	–	–	–	4%	40%	2%	–	–
O=C(Nc1cc(Br)cc2c(=O)cc(C(=O)O)oc12)c1ccc2c(c1)OCO2	–	9%	59.9 nM	2050 nM	128 nM	118%	46%	86%	–	107%	34%	–	–	–	–
COc1ccc(C(=O)Nc2cc(Br)cc3c(=O)cc(C(=O)O)oc23)nc1	–	4%	144 nM	1540 nM	–	–	–	68%	–	115%	27%	–	–	–	8.92 µM
COc1ccc(C(=O)Nc2cc(Br)cc3c(=O)cc(C(=O)O)oc23)cn1	4.98 µM	9%	30.5 nM	991 nM	–	–	–	94%	64%	117%	–	–	–	–	6.2 µM
